Assay outcomes (PubChem)
Hits are enriched below; roughly 2% of the tested compounds scored in any of these assays.
HIF act = HIF pathway transcriptional activation; U2OS HRE-luciferase reporter, luminescence; normalized: DMSO 0%, desferrioxamine 100%; activation, % at 7.5 µM (by protocol); AID 1910; actives 0.32% (n = 300,000);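 active = mean activation of at least 10% of the iron chelator positive control signal, with at least half of replicates also reaching 10%; inconclusive = mean and replicate majority disagree about reaching 10%; inactive = mean and most replicates under 10%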
AI-2 QS mod = modulates the Vibrio harveyi AI-2 quorum sensing system | Vibrio harveyi JMH597 AI-2 luminescence/OD600 ratio, 9 h; stronger effect = lower value; strain lacks LuxN and CqsS sensors; 0 = neutral-control median | activity change, % at 7.5 µM | actives 0.4% (n = 300,000); in the data active = activity change below about -75%, passing the limit was not always enough; inconclusive = no clear call, values can overlap the other calls;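 note: luminescence divided by OD600 gain over 9 h not by final OD600 alone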
T cruzi repl = blocks replication of Trypanosoma cruzi; T. cruzi beta-gal in NIH3T3, luminescence, 90 h; inhibition, % (test concentration not listed); actives 1.4% (n = 300,000); AID 1885;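 active = mean inhibition across valid replicates above about 55%, limit read from the data; inconclusive = mean below that limit but half or more replicates reach it; inactive = mean below it, under half of replicates reach it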;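 note: signal also drops with host cell toxicity which is not excluded here; higher percent means less beta-gal luminescence so fewer parasites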
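Incubation – ≥90 h infection period, 3 h prior cell attachment · System – NIH/3T3 fibroblasts plus reporter T. cruzi · Doses – compound pinned at 50 nL/well, DMSO · Read-out basis – percent inhibition of parasite-derived β-gal signal · Signal – luminescent β-galactosidase signal after 60 min lysis · Also added – 5000 T. cruzi trypomastigotes/well · Medium – Low-serum DMEM with 2% FBS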
ARNT-TACC3 inh = disruptors of human ARNT/TACC3 interaction; actives 0.66% (n = 390,000); inhibition, % at 9.99 µM; AlphaScreen His-ARNT PAS-B/GST-TACC3 binding, luminescence; TACC3 fragment carries E629A point mutation; AID 623870;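 active = mean inhibition of replicates at least 50% and at least half of replicates each reaching 50%; inconclusive = half or more replicates reach 50% but mean below 50%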
Of the large screens only hits and unclear results are named; the others gave an inactive call.

O=C(c1ccc(Cn2c(=S)[nH]c3cc4c(cc3c2=O)OCO4)cc1)N1CCN(c2ccccc2)CC1	none (no result: AI-2 QS mod)
CCN1C(=O)/C(=C/c2nc3ccccc3c(=O)n2-c2ccc(C)cc2)c2ccccc21	T cruzi repl 74
O=C(COC(=O)c1c2c(nc3ccccc13)/C(=C\c1cccs1)CCC2)Nc1ccccc1	T cruzi repl 74
O=C(Nc1ncc(Cc2ccccc2Cl)s1)c1ccc(-c2cccc([N+](=O)[O-])c2)o1	T cruzi repl 60
CCCCn1c(N)c(-c2nc3ccccc3o2)c2c([N+](=O)[O-])nn(C)c(=O)c21	none
O=C(/C=C/c1ccccc1)NC(NC(=S)Nc1cccc(Cl)c1)C(Cl)(Cl)Cl (centres undefined)	T cruzi repl 59
COc1ccc(NC(=O)N(C)C[C@@H]2Oc3ncc(-c4cccnc4)cc3C(=O)N([C@H](C)CO)C[C@H]2C)cc1	none (no result: HIF act, AI-2 QS mod, T cruzi repl)
COCCn1c(=NC(=O)c2cc(-c3cccs3)nc3ccccc23)sc2cc(S(N)(=O)=O)ccc21	T cruzi repl 67
Cc1cnc(C(=O)Nc2cccc3cccnc23)cn1	T cruzi repl 66
CCN(C(=S)Nc1cccnc1)c1ccccc1	none
C[C@H]1CN([C@@H](C)CO)C(=O)c2cc(C#CCC3CCCC3)cnc2O[C@@H]1CN(C)C(=O)CN(C)C	none (no result: HIF act, AI-2 QS mod, T cruzi repl)
CCS(=O)(=O)N1CCN(c2ccc(C(=O)NC3C4CC5CC(C4)CC3C5)cc2[N+](=O)[O-])CC1 (centres undefined)	T cruzi repl 68
O=S(=O)(c1ccc(Cl)cc1)N1CCN(C2CCN(Cc3ccccc3)CC2)CC1	T cruzi repl 61
C[C@@H]1CN([C@@H](C)CO)C(=O)c2c(c3ccccc3n2C)-c2ccccc2CO[C@@H]1CN(C)C(=O)[C@@H]1CCCN1C	none (no result: HIF act, AI-2 QS mod, T cruzi repl)
Cc1cc(C)n2nc(SC(C)C(=O)Nc3ccccc3F)nc2n1 (centres undefined)	ARNT-TACC3 inh active (no result: HIF act, AI-2 QS mod, T cruzi repl)
Nc1nc(NC(=O)c2ccccc2)nn1-c1ccccc1	none
O=C1CN(C(=O)Cn2ncc(Cl)c(Cl)c2=O)c2ccccc2N1	T cruzi repl 75
CCCCCCCCCCCCN1[C@@H](CC(=O)OC)c2cc(C(F)(F)F)ccc2S1(=O)=O	none
C[C@H](CO)N1C[C@H](C)[C@@H](CN(C)S(=O)(=O)c2ccc(C#N)cc2)OCc2ccccc2-c2c(n(C)c3ccccc23)C1=O	none (no result: HIF act, AI-2 QS mod, T cruzi repl)
CCN1/C(=C/c2cccc[n+]2C)Sc2ccc(OC)cc21	T cruzi repl 70
O=C1NCCCC1C(=O)N/N=C/c1cc([N+](=O)[O-])ccc1O (centres undefined)	ARNT-TACC3 inh 70
CC1(C)CC2CC(C)(CN2C(=O)c2ccc([N+](=O)[O-])cc2[N+](=O)[O-])C1 (centres undefined)	T cruzi repl 97
C/C(=N\NC(=O)COc1ccccc1-c1ccccc1)c1ccc(O)cc1O	T cruzi repl 77
CC1C(=O)C(C)C(c2ccc(Br)cc2)NC1c1ccc(Br)cc1 (centres undefined)	T cruzi repl 68
CC(C)NC(=O)N[C@@H]1CC[C@@H](CC(=O)NCc2ccc(Oc3ccccc3)cc2)O[C@@H]1CO	none (no result: HIF act, AI-2 QS mod, T cruzi repl)
COc1cccc(C#Cc2cnc3c(c2)C(=O)N([C@H](C)CO)C[C@@H](C)[C@H](CN(C)C(=O)C2CC2)O3)c1	none (no result: HIF act, AI-2 QS mod, T cruzi repl)
N#Cc1c(C(F)(F)F)cc(-c2ccco2)nc1SCc1ccncc1	T cruzi repl 62
C/C(=N\NC(=O)COc1ccccc1-c1ccccc1)c1cccnc1	none
O=C(Nn1c(-c2ccncc2)nc2ccccc2c1=O)c1ccc(Br)cc1	T cruzi repl 67
CCN1/C(=C/C(C)=O)Sc2ccc(OC)cc21	none
COc1ccc(/C(N)=N/OC(=O)c2cccs2)cc1	none
Cc1[nH]n(-c2ccccc2)c(=O)c1/C=N/n1c(C)nc2ccccc2c1=O	ARNT-TACC3 inh 31
C[C@@H]1CN([C@H](C)CO)C(=O)Cc2cc(NC(=O)Cc3cn(C)c4ccccc34)ccc2O[C@H]1CN(C)S(=O)(=O)c1cccs1	none (no result: HIF act, AI-2 QS mod, T cruzi repl)
COc1ccc(S(=O)(=O)Nc2ccc3c(c2)[C@H]2C[C@H](CC(=O)N(C)C)O[C@H](CO)[C@H]2O3)cc1	none (no result: HIF act, AI-2 QS mod, T cruzi repl)
O=C(C[C@@H]1CC[C@H]2[C@@H](COC[C@H](O)CN2Cc2ccccc2)O1)N[C@H]1CCN(Cc2ccccc2)C1	none (no result: HIF act, AI-2 QS mod, T cruzi repl)
COc1cc(OC)c(C(=O)OCC(=O)Nc2nnc(-c3ccccc3)o2)cc1OC	ARNT-TACC3 inh 85.0 (no result: HIF act, AI-2 QS mod, T cruzi repl)
CC(=O)N1CCN(c2nnc(-c3ccccc3)c3ccccc23)CC1	none
Cc1cc(=O)[nH]c(N/N=C/c2ccccn2)n1	HIF act 40
O=C(Nc1ccccc1-c1nnc(SCc2ccc(Cl)cc2)o1)c1ccccc1	T cruzi repl 71
CC(=O)c1ccc(-c2ccc(C(=O)Nc3nc(-c4ccccn4)cs3)o2)cc1	ARNT-TACC3 inh 49.6 (no result: HIF act, AI-2 QS mod, T cruzi repl)
CCc1ccc(S(=O)(=O)/N=C2/C=C(Sc3ncn[nH]3)C(=O)c3ccccc32)cc1	ARNT-TACC3 inh 36 (no result: HIF act, AI-2 QS mod, T cruzi repl)
CCCCCCCC1CC(=O)C=C(C)C1C(=O)OCC (centres undefined)	HIF act 81 (no result: ARNT-TACC3 inh)
Cc1ccc(C2CC(=O)C(C=NCCN3CCN(C(=S)Nc4ccc(F)cc4)CC3)=C(O)C2)cc1 (centres undefined)	none
O=C(N/N=C/c1ccccn1)C1CC1	none
COc1ccc(-n2nc(C)c3c(=O)c4c([nH]c32)CCCC4)cc1	T cruzi repl 62
COc1ccc(-c2c[n+]3c4n2CCCCC4=C(c2ccccc2)C3)cc1	T cruzi repl 62
Cc1oc(-c2ccc(Cl)cc2)nc1CS(=O)CC(=O)NCCN1CCCCCC1 (centres undefined)	HIF act 109
CC1C(=O)C(C)C(c2cc(Br)ccc2O)NC1c1cc(Br)ccc1O (centres undefined)	none (no result: HIF act, AI-2 QS mod, T cruzi repl)
CC(NC(=O)CSc1ncccn1)c1ccc(Cl)cc1Cl (centres undefined)	none
COc1ccc(C(NC(C)=O)c2cc(Cl)c3cccnc3c2O)cc1 (centres undefined)	T cruzi repl 63
O=C(C[C@H]1C=C[C@H](NC(=O)c2ccccc2)[C@H](CO)O1)Nc1ccc(-c2ccccc2)cc1	none (no result: HIF act, AI-2 QS mod, T cruzi repl)
O=C(/C=C/c1ccccc1)NC(NC(=S)Nc1ccc(Cl)cc1Cl)C(Cl)(Cl)Cl (centres undefined)	T cruzi repl 78 (no result: ARNT-TACC3 inh)
COc1ccc(S(=O)(=O)N(C)C[C@@H]2Oc3ccc(NS(=O)(=O)c4ccccc4)cc3C(=O)N([C@@H](C)CO)C[C@@H]2C)cc1	none (no result: HIF act, AI-2 QS mod, T cruzi repl)
C[C@H](CO)N1C[C@H](C)[C@@H](CN(C)C(=O)Nc2cccc3ccccc23)Oc2ccc(NC(=O)Nc3ccc(F)cc3)cc2C1=O	none (no result: HIF act, AI-2 QS mod, T cruzi repl)
CN1CCN(C(=O)C[C@@H]2CC[C@H]3[C@@H](COC[C@@H](O)CN3S(=O)(=O)c3cccc(F)c3)O2)CC1	none (no result: HIF act, AI-2 QS mod, T cruzi repl)
CCOc1ccc(CN2CCC(n3nccc3NC(=O)c3ccccc3OC)CC2)cc1	T cruzi repl 61.7
CC1=C(C(=O)OC2CCCCC2)C(c2cccnc2)n2nnnc2N1 (centres undefined)	T cruzi repl 59
O=C(OCn1ncc(Cl)c(Cl)c1=O)c1ccc(F)cc1	T cruzi repl 63 (no result: ARNT-TACC3 inh)
CC(C)N1C(=O)CCC1C(=O)N1CCCc2ccccc21 (centres undefined)	ARNT-TACC3 inh 13
